In data set [1] the target is Chymotrypsinogen B (Homo sapiens) (UniProt P17538). In words: Kinetic constant was determined from the initial rates of enzymatic hydrolysis by the Lineweaver-Burke method against alpha-chymotrypsin enzyme at a concentration of 2.0 uM. The conditions noted are these: Sus scrofa. A digest of the protocol: (§1)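 Chymotrypsin assayed in 50 mM Tris-HCl pH 8.0 with 10 mM CaCl2 at 25 °C. Active enzyme was titrated with 2-nitro-4-carboxyphenyl diphenylcarbamate. Product release was followed fluorimetrically, with excitation 410 nm and emission 550 nm for MAQ+, and 355/550 nm for 6-AQ. Constants were taken from initial hydrolysis rates by Lineweaver–Burk plots.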
Chymotrypsinogen B (Homo sapiens), sequence (P17538 34-164 limits assumed, other chains not shown): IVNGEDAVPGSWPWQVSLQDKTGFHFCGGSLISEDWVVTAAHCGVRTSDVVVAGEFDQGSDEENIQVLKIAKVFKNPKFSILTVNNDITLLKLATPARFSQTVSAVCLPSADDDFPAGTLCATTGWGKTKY
Chymotrypsinogen B (Homo sapiens), sequence (P17538 167-263 limits assumed, other chains not shown): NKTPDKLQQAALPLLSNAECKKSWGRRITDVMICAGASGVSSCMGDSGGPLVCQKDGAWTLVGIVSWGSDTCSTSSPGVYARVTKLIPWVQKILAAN

Data set [2] shares this target. In words: (§2) Ratio of Kcat to Km of the compound. The note with it: Sus scrofa.
Data set [3] has as its system C[C@H](NC(=O)CCC(=O)O)C(=O)N[C@@H](C)C(=O)N[C@@H](C)C(=O)Nc1ccc2ncccc2c1. In words: (§3) Kinetic constant was determined from the initial rates of enzymatic hydrolysis by the Lineweaver-Burke method against elastase at a concentration of 1.4 uM. In kind it is protein assay. A digest of the protocol:
(§4)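 Porcine pancreatic elastase assayed in 67 mM Tris-HCl pH 8.8 at 37 °C in a thermostatted cuvette. Specific activity was checked with orcein-elastin before each experiment. Leaving-group fluorescence was read at 410/550 nm (MAQ+) or 355/550 nm (6-AQ). Kinetic constants came from initial rates by Lineweaver–Burk analysis.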

Data set [4] deals with C[C@H](NC(=O)OCc1ccccc1)C(=O)N[C@@H](C)C(=O)N[C@@H](C)C(=O)Nc1ccc2c(ccc[n+]2C)c1. The data set is described as §3. In kind it is protein assay. A digest of the protocol: as §4
Data set [5] relates to C[C@H](NC(=O)OCc1ccccc1)C(=O)N[C@@H](C)C(=O)Nc1ccc2c(ccc[n+]2C)c1. The description is as §3. In kind it is protein assay. The essentials:
as §4

In data set [6] the target is Serine protease 1 (Homo sapiens) (UniProt P07477). As to the kind of experiment: Kinetic constant was determined from the initial rates of enzymatic hydrolysis by the Lineweaver-Burke method against trypsin enzyme at a concentration of 1.0 uM. The conditions noted are these: Sus scrofa. A digest of the protocol:
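Trypsin, active-site titrated with p-nitrophenyl p-guanidinobenzoate, was used in 46 mM Tris-HCl pH 8.1 containing 11 mM CaCl2 at 25 °C. Hydrolysis was monitored by fluorescence, with excitation/emission 410/550 nm for MAQ+ and 355/550 nm for 6-AQ. Initial rates were fitted by the Lineweaver–Burk method.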

For data set [7] the target is unchanged. Described as §2. The conditions noted are these: Sus scrofa.
Data set [8] in a line: as §2.
Data set [9] addresses Pancreatic elastase (Sus scrofa) (UniProt P08419+P00772). The data set is described as §3. In kind it is protein assay. A digest of the protocol:
as §4

Data set [10] has as its system C[n+]1cccc2cc(NC(=O)[C@H](Cc3ccccc3)NC(=O)OCc3ccccc3)ccc21. In words: Kinetic constant was determined from the initial rates of enzymatic hydrolysis by the Lineweaver-Burke method against chymotrypsin enzyme at a concentration of 2.0 uM. The note with it: Sus scrofa. The essentials:
as §1

The text below walks through data of ChEMBL document CHEMBL1122724, “Synthesis and kinetic studies of protease substrates containing the 1-methyl-6-aminoquinolinium ion as a fluorogenic leaving group” (J Med Chem, 1984).

Pancreatic elastase (Sus scrofa) (from UniProt P08419+P00772), sequence (P00772 whole entry, looked up): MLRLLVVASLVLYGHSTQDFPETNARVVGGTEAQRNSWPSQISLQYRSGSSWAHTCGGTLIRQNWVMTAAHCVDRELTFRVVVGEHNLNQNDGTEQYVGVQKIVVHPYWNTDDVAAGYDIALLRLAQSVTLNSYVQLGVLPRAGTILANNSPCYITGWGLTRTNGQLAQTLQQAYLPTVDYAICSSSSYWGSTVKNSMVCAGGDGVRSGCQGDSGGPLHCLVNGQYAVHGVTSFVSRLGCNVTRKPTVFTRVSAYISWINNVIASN
Pancreatic elastase (Sus scrofa) (from UniProt P08419+P00772), sequence (P08419 whole entry, looked up): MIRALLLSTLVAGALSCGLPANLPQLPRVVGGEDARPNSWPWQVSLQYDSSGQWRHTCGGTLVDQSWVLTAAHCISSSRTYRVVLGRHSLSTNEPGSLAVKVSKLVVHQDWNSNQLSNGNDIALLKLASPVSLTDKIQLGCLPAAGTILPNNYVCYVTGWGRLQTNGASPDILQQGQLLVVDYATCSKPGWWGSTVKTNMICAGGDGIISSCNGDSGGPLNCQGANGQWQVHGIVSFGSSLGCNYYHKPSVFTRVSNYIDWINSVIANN
Serine protease 1 (Homo sapiens), sequence (P07477 whole entry): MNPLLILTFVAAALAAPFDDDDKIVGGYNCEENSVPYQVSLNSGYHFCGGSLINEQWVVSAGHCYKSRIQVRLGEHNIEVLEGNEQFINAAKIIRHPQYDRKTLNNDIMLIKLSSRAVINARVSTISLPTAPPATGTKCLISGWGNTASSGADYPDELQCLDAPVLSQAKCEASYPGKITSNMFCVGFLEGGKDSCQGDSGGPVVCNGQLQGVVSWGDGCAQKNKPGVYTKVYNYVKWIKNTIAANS

In data set [1], `O=C(O)CCCC(=O)N[C@@H](Cc1ccccc1)C(=O)Nc1ccc2ncccc2c1` came in with a k cat of 0.14 s⁻¹. In data set [2], the Ratio was determined as 79 M⁻¹ s⁻¹.

On to “Pancreatic elastase (Sus scrofa) (from UniProt P08419+P00772)”, for which the Km in [3] worked out at 500 µM; in data set [4], 230 µM; in data set [5], 4170 µM.

Regarding `N=C(N)NCCCC(NC(=O)c1ccccc1)C(=O)Nc1ccc2ncccc2c1` (stereo not drawn), the k cat in [6] worked out at 0.6 s⁻¹. The Ratio in data set [7] was 1500 M⁻¹ s⁻¹.

In the case of `C[C@H](NC(=O)OCc1ccccc1)C(=O)N[C@@H](C)C(=O)N[C@@H](C)C(=O)Nc1ccc2c(ccc[n+]2C)c1`, the Ratio in data set [8] came to 4740 M⁻¹ s⁻¹. In addition, the k cat in data set [9] was found to be 1.09 s⁻¹.

With `C[C@H](NC(=O)OCc1ccccc1)C(=O)N[C@@H](C)C(=O)Nc1ccc2c(ccc[n+]2C)c1`, the Ratio in [8] is 10 M⁻¹ s⁻¹. The compound also came in with a k cat in [9] of 0.043 s⁻¹.

On to `C[C@H](NC(=O)CCC(=O)O)C(=O)N[C@@H](C)C(=O)N[C@@H](C)C(=O)Nc1ccc2ncccc2c1`, for which the Ratio in data set [8] worked out at 3400 M⁻¹ s⁻¹. For the same compound, the k cat in data set [9] was 1.7 s⁻¹.

The compound `C[n+]1cccc2cc(NC(=O)C(CCCN=C(N)N)NC(=O)c3ccccc3)ccc21` (stereo not drawn) registered a k cat in data set [6] of 0.14 s⁻¹. In [7], the Ratio came out at 636 M⁻¹ s⁻¹.

As to “Chymotrypsinogen A (Bos taurus) (from UniProt P00766)”, in data set [10], the Km came to 180 µM.

In data set [1], `C[n+]1cccc2cc(NC(=O)[C@H](Cc3ccccc3)NC(=O)OCc3ccccc3)ccc21` had a k cat of 0.4 s⁻¹. Besides, the Ratio in [2] was 2220 M⁻¹ s⁻¹.
